Measurements: ChEMBL document CHEMBL1143002, “Discovery and structure-activity relationships of piperidinone- and piperidine-constrained phenethylamines as novel, potent, and selective dipeptidyl peptidase IV inhibitors” (J Med Chem, 2007)

Tests used:
Dipeptidyl peptidase 8 = Dipeptidyl peptidase 8 (Homo sapiens, UniProt Q6V1X1); test: Inhibition of DPP8
[1] = Cmax in rat at 5 mg/kg, po; format: ADME, organism-based; design: dose 5 mg/kg, route oral; details: in vivo
How it was run: (§1)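 Rats (n = 6) dosed at 5 mg/kg by iv and po routes. Plasma clearance and steady-state volume of distribution were taken from iv dosing. Cmax (maximal concentration) and terminal half-life were taken from oral dosing. AUC and oral bioavailability (F) are also reported.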

[2] = Oral bioavailability in rat at 5 mg/kg, po; format: ADME, organism-based; details: in vivo; how it was run: as §1
Rattus norvegicus = test: AUC in rat at 5 mg/kg, po; format: ADME, organism-based, Plasma; design: dose 5 mg/kg, route oral; details: in vivo; how it was run: as §1
[3] = Plasma clearance in rat at 5 mg/kg, iv; format: ADME, organism-based; design: dose 5 mg/kg, route intravenous; how it was run: as §1
[4] = Volume of distribution at steady state in rat at 5 mg/kg, iv; format: ADME, organism-based; design: dose 5 mg/kg, route intravenous; details: in vivo, read-out: Vss; how it was run: as §1
[5] = Half life in rat at 5 mg/kg, po; format: ADME, organism-based; design: dose 5 mg/kg, route oral; details: in vivo; how it was run: as §1
Dipeptidyl peptidase 9 = Dipeptidyl peptidase 9 (Homo sapiens, UniProt Q86TI2); test: Inhibition of DPP9
Chain of Dipeptidyl peptidase 9 (Q86TI2 whole entry): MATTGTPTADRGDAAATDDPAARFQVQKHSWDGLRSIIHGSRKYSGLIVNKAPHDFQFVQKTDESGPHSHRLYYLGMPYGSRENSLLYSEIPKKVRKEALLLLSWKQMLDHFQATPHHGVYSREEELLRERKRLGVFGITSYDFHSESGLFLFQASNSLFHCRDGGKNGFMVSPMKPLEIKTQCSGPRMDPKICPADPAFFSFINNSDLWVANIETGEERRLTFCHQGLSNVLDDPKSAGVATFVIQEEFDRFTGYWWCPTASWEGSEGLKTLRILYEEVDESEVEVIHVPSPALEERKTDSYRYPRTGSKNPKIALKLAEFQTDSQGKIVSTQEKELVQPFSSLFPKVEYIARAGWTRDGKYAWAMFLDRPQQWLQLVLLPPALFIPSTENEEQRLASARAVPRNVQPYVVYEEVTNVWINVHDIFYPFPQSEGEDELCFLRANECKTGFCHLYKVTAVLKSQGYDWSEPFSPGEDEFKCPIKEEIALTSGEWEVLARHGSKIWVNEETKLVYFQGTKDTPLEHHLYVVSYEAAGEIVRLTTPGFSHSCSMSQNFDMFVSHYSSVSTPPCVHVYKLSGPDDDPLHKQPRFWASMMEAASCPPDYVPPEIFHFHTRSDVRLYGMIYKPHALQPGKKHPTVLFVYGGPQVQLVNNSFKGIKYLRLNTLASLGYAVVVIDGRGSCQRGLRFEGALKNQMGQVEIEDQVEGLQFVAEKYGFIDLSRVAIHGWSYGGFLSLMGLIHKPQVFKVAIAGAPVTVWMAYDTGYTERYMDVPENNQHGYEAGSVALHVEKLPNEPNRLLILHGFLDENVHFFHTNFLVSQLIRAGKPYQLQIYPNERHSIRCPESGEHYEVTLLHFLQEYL

Chain of Dipeptidyl peptidase 8 (Q6V1X1 whole entry): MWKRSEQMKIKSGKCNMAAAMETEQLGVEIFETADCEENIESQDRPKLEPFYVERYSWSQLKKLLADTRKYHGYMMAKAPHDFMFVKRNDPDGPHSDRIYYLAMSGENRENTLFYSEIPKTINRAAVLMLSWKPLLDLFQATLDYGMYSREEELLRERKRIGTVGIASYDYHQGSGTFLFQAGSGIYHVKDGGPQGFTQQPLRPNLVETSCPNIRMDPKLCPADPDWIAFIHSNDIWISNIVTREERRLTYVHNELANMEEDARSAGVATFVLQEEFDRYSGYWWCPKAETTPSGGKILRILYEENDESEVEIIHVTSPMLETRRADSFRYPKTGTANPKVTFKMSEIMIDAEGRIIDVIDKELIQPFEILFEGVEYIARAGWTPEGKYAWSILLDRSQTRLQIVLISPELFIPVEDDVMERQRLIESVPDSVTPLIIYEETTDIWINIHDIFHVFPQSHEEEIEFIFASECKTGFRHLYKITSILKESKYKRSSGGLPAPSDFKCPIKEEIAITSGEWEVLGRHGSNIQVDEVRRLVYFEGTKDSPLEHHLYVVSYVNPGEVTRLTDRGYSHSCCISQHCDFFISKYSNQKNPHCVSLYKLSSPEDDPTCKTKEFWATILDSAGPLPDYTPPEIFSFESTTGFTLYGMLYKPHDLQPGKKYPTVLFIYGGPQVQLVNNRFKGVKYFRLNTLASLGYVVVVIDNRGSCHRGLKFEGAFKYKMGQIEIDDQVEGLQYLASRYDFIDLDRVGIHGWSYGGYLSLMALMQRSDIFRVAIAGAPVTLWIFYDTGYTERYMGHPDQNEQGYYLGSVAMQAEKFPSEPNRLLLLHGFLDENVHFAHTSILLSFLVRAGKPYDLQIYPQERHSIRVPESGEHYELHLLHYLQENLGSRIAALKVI

Ki (Dipeptidyl peptidase 8) [µM]	Cmax [1] [ng/mL]	bioavailability [2] [%]	AUC (Rattus norvegicus) [ng·h/mL]	clearance [3] [mL/min/kg]	Vd [4] [L/kg]	half-life [5] [h]	Ki (Dipeptidyl peptidase 9) [µM]	Compound
> 30								N[C@H]1CN(c2cc(N3CC[C@@H](O)C3)ncn2)C(=O)C[C@@H]1c1cc(F)c(F)cc1F
	710	27.6	771	30.2	1.24	1.8		CS(=O)(=O)c1cccc(CCN2C[C@H](N)[C@@H](c3cc(F)c(F)cc3F)CC2=O)c1
> 30	2000	90.3	24400	3.17	1.28	7.8	> 30	CS(=O)(=O)c1cccc(-c2cc(N3C[C@H](N)[C@@H](c4cc(F)c(F)cc4F)CC3=O)ncn2)c1
	192	9	223	36.3	1.04	0.42		Cl.N[C@H]1CN(CCc2ccc3c(c2)OCO3)C(=O)C[C@@H]1c1cc(F)c(F)cc1F
